According to ChEMBL document CHEMBL2021787 (Bioorg Med Chem Lett, 2012):

Assays:
[1] = system: Mycobacterium tuberculosis; assay: Antimycobacterial activity against Mycobacterium tuberculosis H37Rv by agar dilution method; type: functional
How it was run: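 Agar dilution on Middlebrook 7H11 agar supplemented with OADC, following the NCCLS approach, using log-phase M. tuberculosis cultures. Run in triplicate. MIC was taken as the lowest concentration giving complete inhibition of growth.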

HepG2 = assay: Cytotoxicity against human HepG2 cells at 20 to 25 uM after 48 hrs by MTT assay; type: cell-based; conditions: hepg2, 48 h
How it was run: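 HepG2 cells were seeded at 2500/well and grown 24 h, then exposed to compound for 48 h. MTT (20 µL of a 5 mg/mL stock) was added for 2.5 h at 37 °C, and OD was read at 570 nm. Results are reported as % inhibition at a single concentration.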

[2] = Tmax in Wistar rat at 50 mg/kg, po administered as single dose; type: ADME, organism-based; set-up: dose 50 mg/kg, route oral; conditions: in vivo
How it was run: (§1)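 Male Wistar rats got a single oral dose of 50 mg/kg as a suspension in 0.25% sodium CMC with Tween 80. Plasma was measured by reverse-phase HPLC with PDA detection and analysed non-compartmentally. AUC covered 10 h. Bioavailability was derived against a separate 10 mg/kg iv bolus dose in the same vehicle system as the iv study.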

[3] = (§2) Oral bioavailability in Wistar rat at 50 mg/kg administered as single dose; type: ADME, organism-based; conditions: Wistar, in vivo; how it was run: as §1
[4] = Cmax in Wistar rat at 50 mg/kg, po administered as single dose; type: ADME, organism-based; set-up: dose 50 mg/kg, route oral; conditions: in vivo; how it was run: as §1
[5] = (§3) AUC (0 to t) in Wistar rat at 50 mg/kg, po administered as single dose; type: ADME, organism-based, Plasma; set-up: dose 50 mg/kg, route oral; conditions: Wistar, plasma; how it was run: as §1
[6] = system: Mycobacterium tuberculosis; assay: Ratio of INH MIC to compound MIC for Mycobacterium tuberculosis H37Rv by agar dilution method; type: functional
[7] = Elimination rate constant in Wistar rat at 10 mg/kg, iv administered as single bolus dose; type: ADME, organism-based; set-up: dose 10 mg/kg, route intravenous; conditions: in vivo
How it was run: (§4)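 Male Wistar rats given a single iv bolus of 10 mg/kg in 20% propylene glycol, 10% cremophor ELP and 20% N-methylpyrrolidone in normal saline. Plasma was assayed by reverse-phase HPLC with PDA detection. Parameters came from plasma concentration–time data by non-compartmental analysis.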

[8] = (§5) AUC (0 to t) in Wistar rat at 10 mg/kg, iv administered as single bolus dose; type: ADME, organism-based, Plasma; set-up: dose 10 mg/kg, route intravenous; conditions: Wistar, plasma; how it was run: as §4
[9] = Plasma clearance in Wistar rat at 10 mg/kg, iv administered as single bolus dose; type: ADME, organism-based; set-up: dose 10 mg/kg, route intravenous; how it was run: as §4
[10] = Half life in Wistar rat at 10 mg/kg, iv administered as single bolus dose; type: ADME, organism-based; set-up: dose 10 mg/kg, route intravenous; conditions: in vivo; how it was run: as §4
[11] = Cmax in Wistar rat at 10 mg/kg, iv administered as single bolus dose; type: ADME, organism-based; set-up: dose 10 mg/kg, route intravenous; conditions: in vivo; how it was run: as §4
[12] = Volume of distribution in Wistar rat at 10 mg/kg, iv administered as single bolus dose; type: ADME, organism-based; set-up: dose 10 mg/kg, route intravenous; conditions: in vivo; how it was run: as §4
Rattus norvegicus [13] = assay: as §2; type: ADME, organism-based; conditions: in vivo; how it was run: as §1
Rattus norvegicus [14] = assay: as §3; type: ADME, organism-based, Plasma; set-up: dose 50 mg/kg, route oral; conditions: in vivo; how it was run: as §1
Rattus norvegicus [15] = assay: as §5; type: ADME, organism-based, Plasma; set-up: dose 10 mg/kg, route intravenous; conditions: in vivo; how it was run: as §4

SMILES: CC1(C)CC(=O)C2=C(C1)N(NC(=O)c1ccncc1)C1=C(C(=O)CC(C)(C)C1)C2c1ccccc1OCc1ccccc1
- MIC [1]: 0.17 µM

SMILES: C/C(=N/NC(=O)c1ccncc1)c1cccc(CN2CCNCC2)c1O
- MIC [1]: 0.56 µM

SMILES: O=C(NN1C(=O)CCSC1c1ccccc1)c1ccncc1 (stereo not drawn)
- MIC [1]: 9.9 µM
- Activity (HepG2): 10.6%

SMILES: Cc1ccccc1C1SCCC(=O)N1NC(=O)c1ccncc1 (stereo not drawn)
- MIC [1]: 9.56 µM
- Activity (HepG2): 12.6%

SMILES: Cc1cccc(C2SCCC(=O)N2NC(=O)c2ccncc2)c1 (stereo not drawn)
- MIC [1]: 9.56 µM
- Activity (HepG2): 8.6%

SMILES: Cc1ccc(C2SCCC(=O)N2NC(=O)c2ccncc2)cc1 (stereo not drawn)
- MIC [1]: 9.56 µM
- Activity (HepG2): 12.4%

SMILES: COc1ccccc1C1SCCC(=O)N1NC(=O)c1ccncc1 (stereo not drawn)
- MIC [1]: 9.08 µM
- Activity (HepG2): 15.2%

SMILES: COc1cccc(C2SCCC(=O)N2NC(=O)c2ccncc2)c1 (stereo not drawn)
- MIC [1]: 9.08 µM
- Activity (HepG2): 10.4%

SMILES: COc1ccc(C2SCCC(=O)N2NC(=O)c2ccncc2)cc1 (stereo not drawn)
- MIC [1]: 4.54 µM
- Activity (HepG2): 12.6%

SMILES: COc1cc(C2SCCC(=O)N2NC(=O)c2ccncc2)cc(OC)c1OC (stereo not drawn)
- MIC [1]: 7.76 µM
- Activity (HepG2): 8.6%

SMILES: COc1cc(C2SCCC(=O)N2NC(=O)c2ccncc2)ccc1O (stereo not drawn)
- MIC [1]: 8.7 µM
- Activity (HepG2): 16.11%

SMILES: O=C(NN1C(=O)CCSC1c1ccccc1O)c1ccncc1 (stereo not drawn)
- MIC [1]: 19 µM
- Activity (HepG2): 8.6%

SMILES: O=C(NN1C(=O)CCSC1c1cccc(O)c1)c1ccncc1 (stereo not drawn)
- MIC [1]: 9.49 µM
- Activity (HepG2): 8.2%

SMILES: O=C(NN1C(=O)CCSC1c1ccc(O)cc1)c1ccncc1 (stereo not drawn)
- MIC [1]: 18.9 µM
- Activity (HepG2): 10.7%

SMILES: CN(C)c1ccc(C2SCCC(=O)N2NC(=O)c2ccncc2)cc1 (stereo not drawn)
- MIC [1]: 8.78 µM
- Activity (HepG2): 4.6%

SMILES: CC(C)c1ccc(C2SCCC(=O)N2NC(=O)c2ccncc2)cc1 (stereo not drawn)
- MIC [1]: 2.14 µM
- Activity (HepG2): 19%

SMILES: O=C(NN1C(=O)CCSC1c1ccccc1OCc1ccccc1)c1ccncc1 (stereo not drawn)
- MIC [1]: 0.24 µM
- Activity (HepG2): 10.6%

SMILES: O=C(NN1C(=O)CCSC1c1cccc(OCc2ccccc2)c1)c1ccncc1 (stereo not drawn)
- MIC [1]: 0.24 µM
- Activity (HepG2): 12.6%

SMILES: O=C(NN1C(=O)CCSC1c1ccc(OCc2ccccc2)cc1)c1ccncc1 (stereo not drawn)
- Tmax [2]: 3 h
- bioavailability [3]: 16.7%
- MIC [1]: 0.12 µM
- Cmax [4]: 1310 ng/mL
- AUC(0-t) [5]: 5870 ng·h/mL
- Ratio [6]: 3
- k el [7]: 0.000172 s⁻¹
- AUC(0-t) [8]: 7500 ng·h/mL
- clearance [9]: 22.5 mL/min/kg
- Activity (HepG2): 8.8%
- half-life [10]: 1.14 h
- Cmax [11]: 5290 ng/mL
- Vd [12]: 1.99 L

SMILES: O=C(NN1C(=O)CCSC1c1ccccc1[N+](=O)[O-])c1ccncc1 (stereo not drawn)
- MIC [1]: 2.12 µM
- Activity (HepG2): 28.8%

SMILES: O=C(NN1C(=O)CCSC1c1cccc([N+](=O)[O-])c1)c1ccncc1 (stereo not drawn)
- MIC [1]: 0.56 µM
- Activity (HepG2): 28.6%

SMILES: O=C(NN1C(=O)CCSC1c1ccc([N+](=O)[O-])cc1)c1ccncc1 (stereo not drawn)
- MIC [1]: 1.11 µM
- Activity (HepG2): 32%

SMILES: O=C(NN1C(=O)CCSC1c1ccccc1Cl)c1ccncc1 (stereo not drawn)
- MIC [1]: 1.15 µM
- Activity (HepG2): 20.6%

SMILES: O=C(NN1C(=O)CCSC1c1ccc(Cl)cc1)c1ccncc1 (stereo not drawn)
- MIC [1]: 0.575 µM
- Activity (HepG2): 26.8%

SMILES: O=C(NN1C(=O)CCSC1c1ccccc1Br)c1ccncc1 (stereo not drawn)
- MIC [1]: 0.25 µM
- Activity (HepG2): 22.2%

SMILES: O=C(NN1C(=O)CCSC1c1ccc(Br)cc1)c1ccncc1 (stereo not drawn)
- MIC [1]: 0.5 µM
- Activity (HepG2): 18.4%

SMILES: O=C(NN1C(=O)CCSC1c1ccccc1F)c1ccncc1 (stereo not drawn)
- MIC [1]: 0.6 µM
- Activity (HepG2): 18.6%

SMILES: O=C(NN1C(=O)CCSC1c1cccc(F)c1)c1ccncc1 (stereo not drawn)
- MIC [1]: 0.6 µM
- Activity (HepG2): 16.4%

SMILES: O=C(NN1C(=O)CCSC1c1ccc(F)cc1)c1ccncc1 (stereo not drawn)
- MIC [1]: 0.3 µM
- Activity (HepG2): 18.6%

SMILES: O=C(NN1C(=O)CCSC1c1ccccc1C(F)(F)F)c1ccncc1 (stereo not drawn)
- MIC [1]: 0.52 µM
- Activity (HepG2): 24.2%

SMILES: O=C(NN1C(=O)CCSC1c1cccc(C(F)(F)F)c1)c1ccncc1 (stereo not drawn)
- MIC [1]: 0.52 µM
- Activity (HepG2): 26.4%

SMILES: O=C(NN1C(=O)CCSC1c1ccc(C(F)(F)F)cc1)c1ccncc1 (stereo not drawn)
- MIC [1]: 0.13 µM
- Activity (HepG2): 20.6%

SMILES: O=C(NN1C(=O)CCSC1Cc1ccco1)c1ccncc1 (stereo not drawn)
- MIC [1]: 41.2 µM
- Activity (HepG2): 18.6%

SMILES: O=C(NN1C(=O)CCSC1Cc1ccc([N+](=O)[O-])o1)c1ccncc1 (stereo not drawn)
- MIC [1]: 4.48 µM
- Activity (HepG2): 38.6%

SMILES: O=C(c1ccncc1)N1N=CCC1(O)C(F)(F)F (stereo not drawn)
- MIC [1]: 0.77 µM

SMILES: C/C(=N\NC(=O)c1ccncc1)c1ccc(NC(=S)Nc2ccc(F)cc2)cc1
- MIC [1]: 0.45 µM

SMILES: O=C(NNCc1ccccc1)c1ccncc1
- MIC [1]: 0.2 µg/mL

SMILES: O=C(NN=C1CCCCC1)c1ccncc1
- MIC [1]: 0.0004 µM

SMILES: NNC(=O)c1ccncc1 [ISONIAZID]
- Tmax [2]: 2 h
- F (Rattus norvegicus [13]): 17.36%
- MIC [1]: 0.36 µM
- Cmax [4]: 52300 ng/mL
- AUCt (Rattus norvegicus [14]): 197090 ng·h/mL
- k el [7]: 6.67e-05 s⁻¹
- AUCt (Rattus norvegicus [15]): 684000 ng·h/mL
- clearance [9]: 0.21 mL/min/kg
- Activity (HepG2): 10%
- Cmax [11]: 298000 ng/mL
- Vd [12]: 0.026 L

SMILES: Cc1c(CN2CCN(c3cccc(C(F)(F)F)c3)CC2)cc(-c2ccccc2)n1NC(=O)c1ccncc1 [SUDOTERB]
- MIC [1]: 0.25 µg/mL
